Screening results as filed in PubChem BioAssay.
STAT3 blocker: IL-6 driven STAT3 reporter inhibitors, primary screen, U3A cells, luciferase, luminescence, MLSCN library; AID 862, 2007; inhibition, % at 5.5 µM; IL-6 STAT3-luciferase reporter; host cell line lacks STAT1; 190,000 tested, 0.89% active;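 active = inhibition above the mean inhibition across all screened compounds plus 3 SD, cut at about 44% in these data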
HSV replic up: enhancers of HSV replication in host cells, fold increase, host cell viability. 220,000 tested, 0.005% active. HSV replication augmentation in cells. maximum fold increase. AID 1956, 2009; in the data active = maximum fold increase above about 1.5; inconclusive = no clear call, values can overlap the other calls; tested in PC3 cells
STAT3 act: IL-6 driven STAT3 reporter potentiators, primary screen, U3A cells, luciferase, luminescence, MLSCN library; 190,000 tested, 0.91% active; activation (% of control), % at 5.6 µM; AID 871, 2007; IL-6 STAT3-luciferase reporter; 100% = signal with IL-6 EC80 alone;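 active = activation above the screen-wide mean of compound activation plus 3 SD, cut at about 130% in these data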
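Assay system – human STAT1-deficient U3A cells with stable STAT3-luciferase reporter · Also added – IL-6 (33 ng/mL) · Schedule – compound 1 h, then IL-6 6 h at 37 °C · Technique – reporter luminescence signal · Evaluation – % activation versus median of IL-6-stimulated wells · Benchmarks – IL-6-only wells as 100% reference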
Cl transport mod: KCC2 cotransporter modulators, thallium flux, primary screen, cell-based, HEK293 KCC2, FluoZin-2 fluorescence, MLSMR; Solute carrier family 12 member 5 (Homo sapiens), Q9H2X9; KCC2 cells, thallium flux FluoZin-2 fluorescence; B-score of Tl+ flux slope (higher = more flux/activation; lower = inhibition) at 10 µM; 190,000 tested, 2.2% active;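 active = thallium flux slope and its plate-corrected score both differing from the plate sample mean at a set confidence after two filtering rounds, in either direction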;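 note: slope of fluorescence scaled to starting intensity during 10 to 20 s after thallium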
Target sequence (Q9H2X9 whole entry, looked up): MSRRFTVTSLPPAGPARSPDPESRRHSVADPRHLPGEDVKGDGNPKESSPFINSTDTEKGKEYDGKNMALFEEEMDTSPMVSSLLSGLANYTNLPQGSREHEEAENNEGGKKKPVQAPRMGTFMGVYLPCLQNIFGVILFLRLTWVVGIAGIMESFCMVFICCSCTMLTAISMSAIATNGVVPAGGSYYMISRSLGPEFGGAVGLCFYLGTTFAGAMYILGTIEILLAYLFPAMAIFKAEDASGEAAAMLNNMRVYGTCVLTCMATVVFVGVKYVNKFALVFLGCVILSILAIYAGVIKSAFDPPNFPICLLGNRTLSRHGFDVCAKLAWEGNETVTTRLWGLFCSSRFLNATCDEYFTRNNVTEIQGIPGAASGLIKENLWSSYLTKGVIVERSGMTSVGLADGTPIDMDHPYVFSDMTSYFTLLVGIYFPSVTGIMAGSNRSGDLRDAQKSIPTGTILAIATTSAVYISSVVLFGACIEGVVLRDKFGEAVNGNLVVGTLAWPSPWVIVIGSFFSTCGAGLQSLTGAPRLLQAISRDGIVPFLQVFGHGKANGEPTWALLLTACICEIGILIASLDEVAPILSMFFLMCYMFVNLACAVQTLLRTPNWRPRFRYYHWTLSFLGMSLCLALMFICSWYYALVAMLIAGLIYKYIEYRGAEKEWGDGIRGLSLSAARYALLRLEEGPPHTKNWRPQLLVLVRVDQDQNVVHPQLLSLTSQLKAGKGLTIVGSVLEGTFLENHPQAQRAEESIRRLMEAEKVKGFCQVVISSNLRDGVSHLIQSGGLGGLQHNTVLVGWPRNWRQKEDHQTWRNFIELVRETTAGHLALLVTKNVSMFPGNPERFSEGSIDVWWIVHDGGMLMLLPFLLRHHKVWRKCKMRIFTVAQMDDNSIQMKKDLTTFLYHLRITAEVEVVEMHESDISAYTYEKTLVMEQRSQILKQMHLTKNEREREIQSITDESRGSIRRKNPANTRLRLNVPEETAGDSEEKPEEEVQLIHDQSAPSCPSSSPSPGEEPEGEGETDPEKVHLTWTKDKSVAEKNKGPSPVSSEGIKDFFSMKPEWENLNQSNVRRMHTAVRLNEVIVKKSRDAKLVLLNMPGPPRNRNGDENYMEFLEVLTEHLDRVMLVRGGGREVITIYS
STAT1 activator: STAT1 signaling activators, primary screen, cell-based, HTS, luciferase reporter; NIH 3T3 STAT1-luciferase reporter, IFN-gamma, luminescence; 100% = IFN-gamma alone, no compound; activation (% of control), % at 5.5 µM; 200,000 tested, 2.6% active;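 active = activation above the screen-wide mean activation plus 3 SD, cut at about 130% in these data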
STAT1 blocker: STAT1 signaling inhibitors, primary screen, cell-based, HTS, luciferase reporter. 200,000 tested, 0.35% active. NIH 3T3 STAT1-luciferase reporter, IFN-gamma, luminescence. inhibition, % at 5.5 µM;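 active = inhibition above a set limit, the mean inhibition across all tested compounds plus 3 SD, cut at about 34% in these data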
KCC2 sec1: KCC2 modulators in sodium-free buffer, confirmation, cell-based, HEK293 KCC2, thallium flux, secondary assay; shares compounds with Cl transport mod; FluoZin2 fluorescence; hits give high values; normalised thallium flux (F/F0 slope) at 10 µM; 3,700 tested, 15% active;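 active = thallium flux slope above the same plate's solvent-only control mean plus 3 SD; inconclusive = the two replicate wells disagree; inactive = no significant difference from solvent-only control wells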
KCC2 bumet counter: thallium flux persisting under bumetanide in KCC2 cells, confirmation, counter-screen for KCC2 modulator project, cell-based, HEK293 KCC2, FluoZin2, secondary assay 3 | HEK293-KCC2 + bumetanide/ouabain; hits give high values | AID 1714, 2009 | normalized thallium flux at 10 µM | 3,700 tested, 49% active | shares compounds with Cl transport mod;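 active = thallium entry rate above the same plate's blocked-transporter control wells by more than 3 SD; inconclusive = the two repeat wells disagree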;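 note: raw slope of fluorescence over initial fluorescence between 10 and 20 s after thallium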
KCC2 sec2: KCC2 modulators without ouabain present, confirmation, cell-based, HEK293 KCC2, thallium flux, FluoZin2, secondary assay 2; shares compounds with Cl transport mod; thallium flux FluoZin2 fluorescence; actives lie on both sides; F/F0 rise rate, 10–20 s post-thallium; normalized thallium flux at 10 µM; 3,700 tested, 23% active;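 active = thallium flux slope more than 3 SD above or below the plate's solvent-only control mean, mostly below; inconclusive = the two repeat wells disagreed; inactive = no significant shift from solvent-only controls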
HEK counter1: thallium flux modulation in parental HEK cells, confirmation, counter-screen for KCC2 modulator project, cell-based, counterscreen 1; shares compounds with Cl transport mod; HEK293 parental cells, thallium flux FluoZin2, ouabain; baseline-ratio fluorescence slope, 10–20 s after thallium; thallium flux rate (normalised fluorescence) at 10 µM; 3,700 tested, 46% active;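 active = thallium flux rate significantly above the same plate's solvent-only control wells, beyond their mean plus 3 SD; inconclusive = the two replicate wells gave conflicting results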
KCC2 ouabain: KCC2 inhibitors and activators, ouabain retest, confirmation, HEK-KCC2 cells | HEK293-KCC2, thallium flux FluoZin2 fluorescence; bidirectional: low = inhibitor, high = activator | shares compounds with Cl transport mod | 3,700 tested, 48% active | raw Tl+ flux slope (below DMSO = inhibition, above = activation) at 10 µM | AID 1717, 2009;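 active = thallium flux slope beyond 3 SD from same-plate DMSO control mean in most replicates, usually higher, sometimes lower; inconclusive = repeat tests gave conflicting results; inactive = no significant difference from controls in most replicates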;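 note: slope of initial-normalized fluorescence between seconds 10 and 20 after thallium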
HEK counter2: native HEK Tl+ uptake effects, second counter-screen – HEK cells, counterscreen 2, counter-screen for KCC2 modulator project, confirmation; 3,700 tested, 33% active; thallium flux slope at 10 µM; shares compounds with Cl transport mod; HEK293 parental, thallium flux FluoZin-2 fluorescence slope;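 active = thallium flux slope above the same plate's solvent-control mean plus 3 SD in both duplicate wells; inconclusive = duplicate wells that disagreed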;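 note: run without ouabain in cells lacking the KCC2 cotransporter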
Numbers stand for hits; 0 = inactive; ? = inconclusive; - = no result shown. Shown are actives, neighbours in structure and some others; about 5.5% of the full set was active somewhere.

SMILES | STAT3 blocker | HSV replic up | STAT3 act | Cl transport mod | STAT1 activator | STAT1 blocker | KCC2 sec1 | KCC2 bumet counter | KCC2 sec2 | HEK counter1 | KCC2 ouabain | HEK counter2
C/C(=N\NC(=S)Nc1ccc(C)c(C)c1)c1ccc(N2CCOCC2)cc1 | 0 | 0 | 0 | 5 | 0 | 0 | 0 | 0.033 | 0 | 0.015 | 0 | 0
Cc1ccc(N(CC(=O)NCCSc2ccccn2)S(=O)(=O)c2ccc(F)cc2)cc1 | 0 | 0 | 0 | -4.2 | 0 | 0 | 0 | 0 | 0.026 | 0 | ? | 0
O=C(CN(Cc1ccc(F)cc1)S(=O)(=O)c1ccc(S(=O)(=O)N2CCOCC2)cc1)Nc1ccccc1 | 0 | 0 | 0 | 0 | 0 | 0 | - | - | - | - | - | -
O=C(Cn1nc(-c2ccc(Cl)cc2)ccc1=O)N1CCN(c2ccccc2)CC1 | 0 | - | 0 | - | 0 | 0 | 0 | 0 | 0 | 0 | ? | 0
COc1ccc(NC(=O)/C=C/c2cc(OC)c(OC)c(OC)c2)cn1 | 0 | 0 | 0 | 0 | 0 | 0 | - | - | - | - | - | -
CC(=O)c1cccc(NC(=S)NC(=O)c2ccccc2)c1 | 0 | 0 | 0 | 4.5 | 133 | 0 | 0 | 0.02 | 0 | 0.018 | ? | 0.016
Cc1nc(-c2ccccc2)sc1C(=O)O | 0 | 0 | 0 | 0 | 0 | 0 | - | - | - | - | - | -
Cc1ccc(CNS(=O)(=O)NCc2ccc(Cl)cc2)cc1 | 0 | 0 | 0 | 0 | 0 | 0 | - | - | - | - | - | -
O=C(NC(=S)Nc1ccc(N2CCOCC2)cc1)c1cncc(Br)c1 | 0 | 0 | 0 | 5.5 | 0 | 0 | 0 | 0.019 | 0 | ? | 0.026 | 0
O=C(Nc1ccccc1F)N(CCCN1CCOCC1)Cc1cc2cc3c(cc2[nH]c1=O)OCCO3 | 0 | 0 | 0 | 0 | 0 | 0 | - | - | - | - | - | -
O=C(Cc1ccccc1)NCc1ccc(-n2cccc2)cc1 | 0 | 0 | 0 | 0 | 0 | 0 | - | - | - | - | - | -
CN1CCN(C(=S)NC(=O)c2ccc(C(C)(C)C)cc2)CC1 | 0 | - | 0 | 11 | 0 | 0 | 0 | 0.018 | 0 | 0.016 | ? | 0.015
O=C(NC(=S)N1CCN(C/C=C/c2ccccc2)CC1)c1ccc(Cl)nc1 | - | 0 | - | 68.2 | - | - | 0 | 0.0802 | 0.0625 | 0.0562 | 0.0668 | 0.0543
CCOc1cccc(C(=O)NC(=S)Nc2cccc(C)c2)c1 | 0 | 0 | 0 | 6.4 | 0 | 0 | 0 | 0.011 | 0 | 0.012 | ? | 0.015
S=c1[nH]nc(-c2ccco2)n1/N=C/c1cccc(Cl)c1 | - | 0 | - | 9.2 | - | - | 0 | 0.014 | 0 | 0.012 | 0.022 | 0.016
CCCCn1c(-c2cccs2)nc2nc3ccccc3nc21 | 0 | 0 | 0 | - | 0 | 0 | - | - | - | - | - | -
O=C(CSc1nc2cc(Cl)ccc2s1)c1ccco1 | 0 | 0 | 0 | 13 | 0 | 0 | 0.025 | 0.036 | 0.043 | 0.03 | 0.036 | 0.033
CCCCN1C(=O)C(O)(CC(=O)c2ccccn2)c2ccccc21 (centres undefined) | 0 | 0 | 0 | 0 | 0 | 0 | - | - | - | - | - | -
Cc1cccc(-c2cc3nc4c(c(N5CCCC(O)C5)n3n2)CCC4)c1 (centres undefined) | 0 | 0 | 0 | - | 0 | 0 | - | - | - | - | - | -
Cn1c(=O)c2c(O)c(Cc3ccccc3)c(=O)[nH]c2n(C)c1=O | 0 | 0 | 0 | 0 | 0 | 0 | - | - | - | - | - | -
C/C(=N\Nc1nc(C)c(C)s1)c1ccc([N+](=O)[O-])cc1 | 0 | 0 | 0 | 0 | 0 | 0 | - | - | - | - | - | -
COc1ccc(N/C=C/c2nc(SC)nnc2C)cc1 | 0 | 0 | 0 | -3 | 0 | 0 | 0 | 0.0022 | 0.024 | 0.004 | 0.012 | 0.0077
COc1cc(C2CC(=O)Nc3ccccc3S2)cc(OC)c1OC (centres undefined) | 0 | 0 | 0 | 0 | 0 | 0 | - | - | - | - | - | -
CC1(C)Cc2ccccc2-c2nc(NCCCO)[nH]c(=O)c21 | - | 0 | - | 0 | - | - | - | - | - | - | - | -
CCCCOC(=O)Nc1ccc(N2CCOCC2)cc1 | 0 | 0 | 0 | 0 | 0 | 0 | - | - | - | - | - | -
SMILES | STAT3 blocker | HSV replic up | STAT3 act | Cl transport mod | STAT1 activator | STAT1 blocker | KCC2 sec1 | KCC2 bumet counter | KCC2 sec2 | HEK counter1 | KCC2 ouabain | HEK counter2
NS(=O)(=O)c1ccc2c(c1)C1C=CCC1C(C1CC=CCC1)N2 (centres undefined) | 0 | 0 | 0 | 4.72 | 0 | 0 | 0 | 0 | 0 | 0 | 0 | 0
O=C(COc1ccc(Cl)cc1Cl)NC(=O)N1CCOCC1 | 0 | 0 | 0 | 0 | 0 | 0 | - | - | - | - | - | -
CN1CCN(C(=S)NC(=O)c2ccc(-c3ccccc3)cc2)CC1 | 0 | 0 | 0 | 27 | 0 | 0 | 0.03 | 0.065 | ? | 0.034 | 0.036 | 0.038
Cc1nn(-c2ccccc2)c2nc(C(F)(F)F)[nH]c(=O)c12 | 0 | 0 | 0 | 0 | 0 | 0 | - | - | - | - | - | -
Cc1cc(C)n(C(=O)/C(C#N)=N/Nc2cc(Cl)cc(Cl)c2)n1 | 0 | 0 | 0 | -7.7 | 0 | 0 | ? | ? | 0 | 0 | 0.014 | 0
O=C(NNC1=Nc2ccccc2SC1)c1ccc(Cl)cc1 | - | 0 | - | 5.5 | - | - | 0 | 0.011 | 0 | 0.0097 | 0 | ?
O=S(=O)(NC(=S)NC1CCCCC1)c1ccc(Cl)cc1 | 0 | 0 | 0 | 11 | 0 | 0 | 0 | 0.02 | 0 | 0.02 | 0.025 | 0.022
COc1ccc(Cl)cc1NC(=O)CSc1nncn1-c1cccnc1 | 0 | 0 | 0 | 0 | 0 | 0 | - | - | - | - | - | -
